One data set concerns caspase 7. Kind of data set: Activation of apoptosis. In kind it is cell-based. As to conditions: same concentration of 5b and 1.
A short description of data set [1]: Rate of reaction of prodrugs with 4 mM GSH. In kind it is in vitro ADME. Particulars: for kGSH/kGSH (mean ± SD): rate with GSH alone, normalised to itself.
Data set [2] relates to panel of NSCLC cell lines. Kind of data set: Proliferation of panel of NSCLC cell lines. The format is cell-based. As to conditions: Homo sapiens, read-out: IC50 range over panel of NSCLC cell lines. The method, boiled down:
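Cell lines from ATCC were cultured per the supplier's protocol and tested by MTT assay per the kit protocol. Each concentration was run in six repeats, in at least two independent experiments. IC50 values were obtained by curve fitting.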

A further data set concerns H1703 NSCLC cells. The data set is described as follows: Alkaline Comet assay. The format is cell-based, human. As to conditions: H1703, 24 h treatment, 5 μM.
A short description of data set [3]: Analysis of metabolites in resected tumors. In kind it is in vivo, NCr nu/nu athymic mice. As to conditions: resected tumors after 92 μmol/kg i.v., 2 times a week for 4 weeks. In short, it runs like this: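 A549 cells, passaged at most four times in RPMI 1640 with 10% FBS, were harvested at 70–80% confluence and implanted s.c. at 5 × 10^6 cells/0.2 mL PBS into NCr nu/nu mice. At about 3 mm × 3 mm, mice were randomised into groups of 12. Test compound was given by tail vein at 92 μmol/kg in 20 μL DMSO, twice weekly for 4 weeks. Tumours were removed at euthanasia right after the last dose and frozen immediately for metabolite analysis.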

The next data set has as its system recombinant GSTP1. The data set is described as follows: GSTP1-catalyzed reaction of prodrug with GSH. The format is in vitro ADME. As to conditions: recombinant GSTP1 versus GSH alone. In short, it runs like this: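 Kinetics were run at 37 °C by UV–visible spectrophotometry in 0.1 M phosphate buffer pH 7.4 with 50 μM DTPA and 4 mM GSH, with or without 40 nM GST. Substrate (typically 10 μM) was added after buffer and enzyme reached thermal equilibrium. Absorbance was followed at 302 nm, and the rate came from a first-order exponential fit.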

Data set [4] concerns A549 human lung adenocarcinoma xenografts. The data set is described as follows: A549 xenograft tumor growth. In kind it is in vivo, NCr nu/nu athymic mice. As to conditions: 92 μmol/kg intravenously, 2 times a week for 4 weeks; compared to 1 or saline controls.
Another data set has as its system A549 NSCLC cells. Kind of data set: Cellular uptake and metabolism by LC/MS. In kind it is in vitro ADME, human. Particulars: A549, 10 μM, any time point from 5 min to 1 h. In short, it runs like this: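 A549 cells were plated in 75 cm2 flasks overnight at 37 °C, then exposed to 10 μM test compound for varying times. Cells were lysed by scraping in 10 mM HCl/acetonitrile, 5% sulfosalicylic acid was added, and samples were spun at 12000g for 15 min and filtered. Analysis was by Q-TOF LC/MS in positive ion mode: C18 column, water/acetonitrile/0.1% formic acid gradient, extracted ion chromatograms at [M+H]+, with a lysate spiked with authentic compound as reference.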

The test system of data set [5] is A549 lung adenocarcinoma cells. Kind of data set: Immunoblot analysis of glutathionylation, stress signaling and apoptosis. The format is cell-based, human. In short, it runs like this:
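A549 lysates from cells treated with test compound (1 μM for the apoptosis markers) were immunoblotted for p38, eIF2α phosphorylation, CHOP, BiP, ATF4, p53 Ser15, Puma, and cleaved caspases 8, 3 and 7 and PARP. […] Blots are representative of at least three independent experiments.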
Background: Immunoblotting shows a protein as a band on a membrane.

For another data set, the target named is PARP-1 enzyme (Homo sapiens, UniProt P09874). Kind of data set: PARP-1 enzyme inhibition. In kind it is biochemical. Particulars: presence or absence of GSH (4 mM)/GSTP1 (40 nM).
PARP-1 enzyme, sequence (P09874 whole entry): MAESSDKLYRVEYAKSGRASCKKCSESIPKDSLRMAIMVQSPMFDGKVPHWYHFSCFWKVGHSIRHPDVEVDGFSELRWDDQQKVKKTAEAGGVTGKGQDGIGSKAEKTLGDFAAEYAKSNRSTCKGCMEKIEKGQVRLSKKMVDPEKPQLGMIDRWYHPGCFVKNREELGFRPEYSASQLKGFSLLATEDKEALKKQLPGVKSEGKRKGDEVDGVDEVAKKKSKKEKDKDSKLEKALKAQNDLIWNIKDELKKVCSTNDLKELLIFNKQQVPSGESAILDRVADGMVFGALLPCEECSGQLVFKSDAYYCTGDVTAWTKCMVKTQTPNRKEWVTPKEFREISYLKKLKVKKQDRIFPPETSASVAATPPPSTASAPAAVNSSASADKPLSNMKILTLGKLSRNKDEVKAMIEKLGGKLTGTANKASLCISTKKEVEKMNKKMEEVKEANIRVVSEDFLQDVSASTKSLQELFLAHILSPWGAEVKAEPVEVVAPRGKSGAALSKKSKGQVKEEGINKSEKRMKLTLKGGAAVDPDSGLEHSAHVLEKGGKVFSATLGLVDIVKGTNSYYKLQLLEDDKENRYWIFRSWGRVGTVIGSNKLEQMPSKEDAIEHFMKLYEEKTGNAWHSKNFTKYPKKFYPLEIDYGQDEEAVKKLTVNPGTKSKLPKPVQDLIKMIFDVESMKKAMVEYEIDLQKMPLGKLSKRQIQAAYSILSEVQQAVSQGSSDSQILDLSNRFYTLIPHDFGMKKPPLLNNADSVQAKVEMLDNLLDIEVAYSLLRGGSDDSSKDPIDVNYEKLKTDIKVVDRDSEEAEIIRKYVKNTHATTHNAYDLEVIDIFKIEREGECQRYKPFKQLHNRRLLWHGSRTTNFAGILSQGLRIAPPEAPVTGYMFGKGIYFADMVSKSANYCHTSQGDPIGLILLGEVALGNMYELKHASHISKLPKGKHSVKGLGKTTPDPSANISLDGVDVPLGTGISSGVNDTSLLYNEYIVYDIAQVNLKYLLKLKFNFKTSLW
The test system of the next data set is A549 cells. Kind of data set: Colony forming assay. As to conditions: A549, combination treatment of 14 and 13. In kind it is cell-based, human.

A value given as a limit tells only on which side of the number the result lay.

For `O=C(c1cc(Cc2n[nH]c(=O)c3ccccc23)ccc1F)N1CCN(C(=O)C2CC2)CC1` [Compound 1, olaparib, reference compound], the “apoptotic signal (cleaved caspase 7)” value in the data set on caspase 7 is recorded as “did not trigger apoptosis”.

With `CCOC(=O)N1CCN(/[N+]([O-])=N/Oc2ccc([N+](=O)[O-])cc2[N+](=O)[O-])CC1` [Compound 2, O^2-(2,4-dinitrophenyl) 1-[(4-ethoxycarbonyl)piperazin-1-yl]diazen-1-ium-1,2-diolate, reference compound], in data set [1], the “kGSH/kGSH (mean ± SD)” value was determined as 1 ± 0.001.

Turning to `O=C(c1cccc(Cc2n[nH]c(=O)c3ccccc23)c1)N1CCN(/[N+]([O-])=N/Oc2ccc([N+](=O)[O-])cc2[N+](=O)[O-])CC1` [Compound 5a], the IC50 in data set [2] is 3 to 20 µM.

As to `O=C(c1cc(Cc2n[nH]c(=O)c3ccccc23)ccc1F)N1CCN(/[N+]([O-])=N/Oc2ccc([N+](=O)[O-])cc2[N+](=O)[O-])CC1` [Compound 5b], the “parent compound still present” value in data set [1] (4 mM GSH, after 2 half-lives, LC/MS) was found to be 25%. For the same compound, the “kGSH/kGSH (mean ± SD)” value in data set [1] came to 1 ± 0.007. Also, the “DNA strand break damage (Comet assay)” value in the data set on H1703 NSCLC cells is recorded as “significant DNA strand break damage”. Also, in data set [3], the “parent drug and liberated PARP-1 inhibitor in tumors” value was “detected in some tumors”. Further, the “apoptotic signal (cleaved caspase 7)” value with caspase 7 is “strong apoptotic signal”. Further, the IC50 in data set [2] was 3 to 20 µM. Moreover, the “enhancement of reaction with GSH when GSTP1 present” value with recombinant GSTP1 is listed as “over 10 fold”. In addition, the “effect on tumor growth” value in data set [4] is given as “reduced growth of tumors to a lesser extent”. In the data set with A549 NSCLC cells, the “parent compound in cell lysates” value is “not detected”.

In the case of `CNc1ccc(C(=O)Oc2cc(O/N=[N+](\[O-])N(C)C)c([N+](=O)[O-])cc2[N+](=O)[O-])cc1` [Compound 8, PABA/NO, reference compound], the “kGSH/kGSH (mean ± SD)” value in [1] amounted to 1 ± 0.003.

For the compound `CN(C)/[N+]([O-])=N\Oc1cc(O/N=[N+](\[O-])N2CCN(C(=O)c3cc(Cc4n[nH]c(=O)c5ccccc45)ccc3F)CC2)c([N+](=O)[O-])cc1[N+](=O)[O-]` [Compound 13], the “kGSH/kGSH (mean ± SD)” value in data set [1] is 1 ± 0.004. Further, the “parent drug and liberated PARP-1 inhibitor in tumors” value in data set [3] is listed as “detected in some tumors”. In addition, the “time to caspase 8 activation” value in [5] (A549, 1 μM) is listed as at most 6 h. In addition, in data set [5] (A549, nonreducing immunoblot), the “time to detection of glutathione attached to protein” value is at most 1 h. In addition, in [5] (A549, phosphorylation persisted for 8 h), the “time to activation of stress kinase p38” value was at most 15 min. The “effect on tumor growth” value in data set [4] is “significant reduction of the tumor growth”. The “PARP-1 enzyme inhibition, activated versus prodrug” value at PARP-1 enzyme is on record as “Activated compound is a much better PARP-1 inhibitor than the prodrug”. For the same compound, the “cytotoxicity in combination with 14” value in the data set on A549 cells is recorded as “enhanced toxicity”.

As usually defined, the IC50 is the concentration that inhibits the measured activity by half.

These data come from publication PMC3983374 (Journal of Medicinal Chemistry, 2014).
